CHRM5 agonist – CHRM5 agonism in calcium assay | AID 624037 | 360,000 compounds, 0.19% hits | CHO-K1 hM5 cells, Fluo-8 calcium fluorescence; 0% DMSO wells, 100% maximal acetylcholine response | activation, % at 3 µM | P08912;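 active = activation above the run's mean over test compounds plus 3 SD, cut at about 23% in these data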;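 also: signal is peak over basal fluorescence ratio across the kinetic read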
Target sequence (P08912 whole entry, looked up): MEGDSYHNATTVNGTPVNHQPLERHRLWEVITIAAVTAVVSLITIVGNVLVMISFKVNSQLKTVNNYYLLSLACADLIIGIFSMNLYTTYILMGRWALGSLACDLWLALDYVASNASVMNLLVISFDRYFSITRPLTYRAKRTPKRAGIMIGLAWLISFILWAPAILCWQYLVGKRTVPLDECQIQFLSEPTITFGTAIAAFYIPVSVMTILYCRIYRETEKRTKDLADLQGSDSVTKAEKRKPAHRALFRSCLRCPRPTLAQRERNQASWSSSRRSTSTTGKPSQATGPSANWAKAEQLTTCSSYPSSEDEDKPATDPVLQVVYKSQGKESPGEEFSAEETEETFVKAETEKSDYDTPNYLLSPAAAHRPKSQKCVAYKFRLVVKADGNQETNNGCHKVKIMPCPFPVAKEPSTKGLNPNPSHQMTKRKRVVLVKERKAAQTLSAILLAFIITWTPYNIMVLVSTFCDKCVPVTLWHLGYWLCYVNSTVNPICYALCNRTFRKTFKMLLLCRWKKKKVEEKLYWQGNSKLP
M4 ag – CHRM4 agonism in calcium assay; P08173; activation, % at 3 µM; 360,000 compounds, 0.14% hits; CHO-K1 hM4/Gqi5, Fluo-8 calcium fluorescence; vehicle 0%, full acetylcholine response 100%;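 active = activation above the run mean over all test wells plus 3 SD, cut at about 32% in these data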;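 also: peak over basal fluorescence ratio per well then scaled between controls; 0% = DMSO wells and 100% = acetylcholine at EC100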
CHRM5 antagonist – blocks acetylcholine activation of human M5 receptor; CHO-hM5 cells, Fluo-8 calcium fluorescence, ACh EC80; P08912; 360,000 compounds, 0.59% hits; inhibition, % at 3 µM; AID 624040;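 active = inhibition above a per-plate cutoff, the mean of that plate's test compounds plus 3 SD, cut at about 27% in these data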;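 also: 0% = acetylcholine EC80 with DMSO and 100% = DMSO without agonist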
M4 antag – antagonists of human muscarinic M4 receptor (CHRM4); CHO-hM4 cells, ACh EC80, Fluo-8 calcium fluorescence; inhibition, % at 3 µM; 360,000 compounds, 0.73% hits; AID 624125;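 active = inhibition above its plate's cutoff, the mean inhibition of sample wells plus 3 SD, cut at about 27% in these data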;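 also: 0% = acetylcholine EC80 with DMSO and 100% = DMSO without agonist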
M5 PAM – potentiates acetylcholine response at human M5 receptor; activation, % at 3 µM; AID 624038; 360,000 compounds, 0.3% hits; CHO-K1 hM5, Fluo-8 calcium, ACh EC20 PAM; 0% = ACh EC20, 100% = ACh EC100; P08912;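 active = activation above the run cutoff, the mean activation of all test compounds plus 3 SD, cut at about 18% in these data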
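Probe or stimulus: acetylcholine, EC20 level; Assay system: human M5 receptor in CHO-K1 cells; Schedule: compound preincubation 140 s before EC20 acetylcholine addition; Technique: intracellular calcium via Fluo-8 fluorescence; Dosing: single-point, 3 µM nominal; Read-out basis: percent activation from peak-over-basal fluorescence ratio, scaled EC20-to-EC100 acetylcholine; Repeats: one well per compound, no replicates.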
CHRM4 PAM – CHRM4 positive allosteric modulation | P08173 | activation, % at 3 µM | 360,000 compounds, 0.4% hits | CHO-K1 hM4/Gqi5, Fluo-8 calcium fluorescence, ACh EC20; 0% = ACh EC20, 100% = maximal ACh;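 active = activation above its plate's cutoff, the mean activation of sample wells plus 3 SD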
* = called active by the depositor; ! = not active in a repeat. Only some compounds are listed: those with a hit (about 1.9% of all), similar ones and a draw of the others.

SMILES | CHRM5 agonist | M4 ag | CHRM5 antagonist | M4 antag | M5 PAM | CHRM4 PAM
CC(C)(C)CC(=O)Nc1ccc(S(=O)(=O)NC2=NCCCCC2)cc1 | 1 | 3 | 3 | 5 | 0 | 7
CN(C)C1(CNC(=O)C2CCN(S(=O)(=O)c3ccccc3C(F)(F)F)CC2)CCCCC1 | -4 | 2 | -19 | -6 | 7 | 2
CCOC(=O)c1ccc(N2CCN(c3ccccc3F)CC2)c(NC(=O)Nc2cccc(OC)c2)c1 | -1 | 3 | 45* | 3 | -20 | 4
CCCCN(C(=O)C1CC(=O)N(c2ccc(C)cc2)C1)c1c(N)n(CCC)c(=O)[nH]c1=O (stereo unspecified) | 4 | 1 | 4 | -17 | -2 | 16
COc1cccc(NC(=O)CN(C)C(=O)c2ccccc2-c2nc3ccccc3s2)c1 | -4 | 5 | 11 | 4 | -7 | -4
Cc1ccccc1-c1nc(NCCN(C)C)nc2ccsc12 | -4 | 1 | 56* | 56* | -20 | -13
O=C(CSCc1ccccc1Br)N/N=C/c1ccccc1C(=O)O | -2 | 4 | 2 | -6 | -4 | 6
O=C(CCCc1c[nH]c2ccccc12)NCCc1c[nH]c2ccccc12 | 2 | 8 | 4 | 6 | 1 | -2
O=C(COc1ccc(Cl)cc1Cl)NCc1ccncc1 | -6 | 4 | 2 | 30* | -3 | 5
Cc1ccsc1/C=N/NC(=O)c1nnn(-c2nonc2N)c1-c1ccc2c(c1)OCO2 | 7 | 4 | -6 | 3 | 6 | 9
CC(=O)c1cccc(NC(=O)CCc2nc3sc4c(c3c(=O)[nH]2)CCCC4)c1 | 3 | 8 | -3 | 4 | -2 | -2
CCOc1cc(/C=C2\CCC/C(=C\c3cc(Cl)c(O)c(OCC)c3)C2=O)cc(Cl)c1O | -4 | 3 | 22 | 47* | -11 | -23
C#CC(=O)CC1(CN(Cc2ccccc2)C(=O)OC(C)(C)C)CCCCC1 | -7 | 0 | 16 | 32* | -3 | -17
Cc1cc(N2CCN(C(c3ccnc4ccccc34)c3nnnn3-c3c(C)cccc3C)CC2)c2ccccc2n1 (stereo unspecified) | -5 | 5 | 1 | 20 | -13 | -11
COC(=O)C1CCN(Cc2c(C(=O)N3C[C@@H](C)O[C@@H](C)C3)nc3ccc(Cl)cn23)CC1 | -2 | 0 | -18 | -8 | 19* | 12
CN(C)S(=O)(=O)c1ccc2c(c1)c(=O)c(C(=O)N1CCN(c3ccccn3)CC1)cn2C | 1 | 0 | 4 | -8 | -6 | 6
COc1ccc(CCNC(=O)COC(=O)c2cc(S(=O)(=O)NCc3ccccc3)ccc2O)cc1OC | 2 | 2 | -14 | 19 | 7 | 32*
O=C(CCN1CCCCC1)c1ccccc1 | 0 | 0 | 0 | -1 | -1 | 6
CCOc1ccccc1NC(=O)CCN1CCN(S(=O)(=O)c2ccc(Br)cc2)CC1 | 7 | 6 | -4 | 3 | -1 | 16*
CCCCCCCCNS(=O)(=O)CCNCc1ccc(OC)cc1 | 0 | 1 | -5 | -1 | -1 | -7
COc1ccc(/C=C/C(=O)Nc2ccccc2C(F)(F)F)cc1 | -5 | 1 | -8 | -10 | 1 | 21*
COc1ccc([N+](=O)[O-])cc1NC(=O)C(C)c1ccccc1 (stereo unspecified) | -3 | -1 | 10 | 7 | -3 | -3
CCOc1ccc(CCNC(=O)COC(=O)C2=NNC(=O)CC2)cc1OCC | 1 | 0 | 2 | -9 | 0 | 5
NC(=O)CSc1oc(-c2ccco2)nc1S(=O)(=O)c1ccc(F)cc1 | -1 | 1 | 16 | 1 | -3 | -3
N/C(=N\OC(=O)c1cccc([N+](=O)[O-])c1)c1cccnc1 | 1 | 5 | 6 | -3 | -4 | 25*
SMILES | CHRM5 agonist | M4 ag | CHRM5 antagonist | M4 antag | M5 PAM | CHRM4 PAM
COc1ccc(C(=O)/C=C2/C(=O)Nc3ccccc32)c(OC)c1 | 6 | 9 | 13 | 29* | -2 | -15
O=C(NCCN1CCCC1)c1ccc(Cn2c(=S)[nH]c3cc4c(cc3c2=O)OCO4)cc1 | 28* | 1 | 12 | -6 | -15 | -8
O=C1C=C(N2CCOCC2)c2ccccc2C1=O | 2 | 2 | 5 | -6 | 4 | 6
COC(=O)NNC(=O)C(C)Oc1ccc(Cl)cc1Cl (stereo unspecified) | -2 | 1 | -5 | 6 | 1 | 30*
CC(C)C/C=C1\CCc2c([nH]c3ccccc23)C1=O | 1 | 1 | 8 | -13 | 10 | 21*
COCCNC(=O)C1CCCN(C(=O)c2ccc(F)c(C)c2)CC1 (stereo unspecified) | 0 | 3 | 1 | -5 | -1 | 9
CCCn1c(SCC(=O)N(C)CC(=O)Nc2ccc(Cl)cc2)n[nH]c1=O | 2 | 16 | 18 | 17 | -21 | -9
CC(=O)NCC(=O)N(c1ccccc1)C1(C(=O)NC2CCCCC2)CCCCC1 | -3 | 1 | -4 | 5 | 20* | 10
CN1CCc2cccc3c2[C@H]1Cc1ccc(O)c(O)c1-3 | 0 | 3 | 27 | 81*! | -18 | -19
CC(C)(C)NC(=O)C(c1cccs1)N(Cc1ccc(F)cc1)C(=O)c1csnn1 (stereo unspecified) | -5 | 3 | 37* | 6 | -14 | -1
CCOc1ccccc1NC(=O)NC1CC2CCCC(C1)N2Cc1nnnn1CCc1ccccc1 (stereo unspecified) | -4 | -1 | -9 | 42* | -5 | -11
Cc1nn(CC(=O)Nc2ccc3c(c2)CCC3)c(C)c1[N+](=O)[O-] | -2 | 3 | -10 | -29 | -2 | 0
CCN(CC(=O)NCc1ccc(Cl)cc1)C(=O)c1sccc1C | -1 | 0 | 6 | 10 | 9 | 1
COc1cc(NC(=O)CSc2nc3[nH]ncc3c(=O)n2-c2ccccc2)cc(OC)c1OC | 4 | 0 | 4 | -5 | 3 | 3
COc1ccc(C2=NNC(=O)CC2)cc1 | 3 | 1 | -10 | -5 | 24* | 0
c1cncc(CNc2ncnc3sccc23)c1 | 0 | 5 | 11 | 2 | -9 | -1
COc1cc(C(=O)NNC(=O)COc2ccc(C)cc2)ccc1OCC(=O)N1CCOCC1 | 4 | 1 | -4 | -8 | 0 | 23*

Source: PubChem
